Measured values taken from ChEMBL document CHEMBL5058577, “EUbOPEN Chemogenomics Library 2 (Multiplex)” (2022).

Tested on: Fibroblast
Assay: Multiplex assay against human fibroblast
Assay type: toxicity, cell-based
In short: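 Compound was added to live cells that had been stained at seeding with Hoechst33342, BioTracker Green Microtubule Cytoskeleton Dye, MitoTracker Red and Annexin V Alexa Fluor 680, and imaging followed on a CQ1 microscope at 37°C and 5% CO2. CellPathfinder machine-learning gating divided cells into Hoechst high-intensity objects or normal cells, normal cells into healthy, pyknosed or fragmented nuclei, and pyknosed cells into mitotic or apoptotic. Tubulin, mitochondrial-mass and membrane-permeability phenotypes are per cents of healthy-nucleus cells.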

[1] = 12 h, 1 µM, compound concentration 1 uM, replicate 1
[2] = 12 h, 1 µM, compound concentration 1 uM, replicate 2
[3] = 12 h, 10 µM, compound concentration 10 uM, replicate 1
[4] = 12 h, 10 µM, compound concentration 10 uM, replicate 2
[5] = 24 h, 1 µM, compound concentration 1 uM, replicate 1
[6] = 24 h, 1 µM, compound concentration 1 uM, replicate 2
[7] = 24 h, 10 µM, compound concentration 10 uM, replicate 1
[8] = 24 h, 10 µM, compound concentration 10 uM, replicate 2
[9] = 48 h, 1 µM, compound concentration 1 uM, replicate 1
[10] = 48 h, 1 µM, compound concentration 1 uM, replicate 2
[11] = 48 h, 10 µM, compound concentration 10 uM, replicate 1
[12] = 48 h, 10 µM, compound concentration 10 uM, replicate 2

CCCCC(=O)N(Cc1ccc(-c2ccccc2-c2nnn[nH]2)cc1)[C@H](C(=O)O)C(C)C was tested, and the “Population Apoptotic (%)” value [1] was 45%, the “Population Fragmented Nuclei (%)” value [1] was 9% and the “Population Healthy Nuclei (%)” value [1] was 74%. For the same compound, the “Population Hoechst High Intensity Objects (%)” value [1] was 4%, the “Population Membrane Permeable-Phenotype (%)” value [1] was 0% and the “Population Mitochondria Different-Phenotype (%)” value [1] was 0%. For the same compound, the “Population Mitotic Cells (%)” value [1] was 54%, the “Population Normal (%)” value [1] was 95% and the “Population Pyknosed Nuclei (%)” value [1] was 16%. For the same compound, the “Population Tubulin-Different-Phenotype (%)” value [1] was 20%, the “Total Cell Count” value [1] was 143 and the “Population Apoptotic (%)” value [2] was 44%. For the same compound, the “Population Fragmented Nuclei (%)” value [2] was 21%, the “Population Healthy Nuclei (%)” value [2] was 54% and the “Population Hoechst High Intensity Objects (%)” value [2] was 3%. For the same compound, the “Population Membrane Permeable-Phenotype (%)” value [2] was 8%, the “Population Mitochondria Different-Phenotype (%)” value [2] was 6% and the “Population Mitotic Cells (%)” value [2] was 55%. The “Population Normal (%)” value [2] was 96%, the “Population Pyknosed Nuclei (%)” value [2] was 24% and the “Population Tubulin-Different-Phenotype (%)” value [2] was 36%. For the same compound, the “Total Cell Count” value [2] was 156, the “Population Apoptotic (%)” value [3] was 37% and the “Population Fragmented Nuclei (%)” value [3] was 20%. For the same compound, the “Population Healthy Nuclei (%)” value [3] was 56%, the “Population Hoechst High Intensity Objects (%)” value [3] was 0% and the “Population Membrane Permeable-Phenotype (%)” value [3] was 3%. For the same compound, the “Population Mitochondria Different-Phenotype (%)” value [3] was 3%, the “Population Mitotic Cells (%)” value [3] was 62% and the “Population Normal (%)” value [3] was 100%. The “Population Pyknosed Nuclei (%)” value [3] was 22%, the “Population Tubulin-Different-Phenotype (%)” value [3] was 23% and the “Total Cell Count” value [3] was 106. For the same compound, the “Population Fragmented Nuclei (%)” value [4] was 27%, the “Population Healthy Nuclei (%)” value [4] was 42% and the “Population Hoechst High Intensity Objects (%)” value [4] was 3%. For the same compound, the “Population Membrane Permeable-Phenotype (%)” value [4] was 11%, the “Population Mitochondria Different-Phenotype (%)” value [4] was 11% and the “Population Normal (%)” value [4] was 96%. For the same compound, the “Population Pyknosed Nuclei (%)” value [4] was 29%, the “Population Tubulin-Different-Phenotype (%)” value [4] was 51% and the “Total Cell Count” value [4] was 130. The “Population Apoptotic (%)” value [5] was 66%, the “Population Fragmented Nuclei (%)” value [5] was 15% and the “Population Healthy Nuclei (%)” value [5] was 70%. For the same compound, the “Population Hoechst High Intensity Objects (%)” value [5] was 0%, the “Population Membrane Permeable-Phenotype (%)” value [5] was 1% and the “Population Mitochondria Different-Phenotype (%)” value [5] was 2%. The “Population Mitotic Cells (%)” value [5] was 33%, the “Population Normal (%)” value [5] was 99% and the “Population Pyknosed Nuclei (%)” value [5] was 14%. The “Population Tubulin-Different-Phenotype (%)” value [5] was 17%, the “Total Cell Count” value [5] was 146 and the “Population Apoptotic (%)” value [6] was 38%. For the same compound, the “Population Fragmented Nuclei (%)” value [6] was 21%, the “Population Healthy Nuclei (%)” value [6] was 52% and the “Population Hoechst High Intensity Objects (%)” value [6] was 2%. For the same compound, the “Population Membrane Permeable-Phenotype (%)” value [6] was 2%, the “Population Mitochondria Different-Phenotype (%)” value [6] was 1% and the “Population Mitotic Cells (%)” value [6] was 61%. For the same compound, the “Population Normal (%)” value [6] was 97%, the “Population Pyknosed Nuclei (%)” value [6] was 25% and the “Population Tubulin-Different-Phenotype (%)” value [6] was 25%. For the same compound, the “Total Cell Count” value [6] was 145, the “Population Apoptotic (%)” value [7] was 48% and the “Population Fragmented Nuclei (%)” value [7] was 18%. For the same compound, the “Population Healthy Nuclei (%)” value [7] was 56%, the “Population Hoechst High Intensity Objects (%)” value [7] was 2% and the “Population Membrane Permeable-Phenotype (%)” value [7] was 0%. The “Population Mitochondria Different-Phenotype (%)” value [7] was 1%, the “Population Mitotic Cells (%)” value [7] was 51% and the “Population Normal (%)” value [7] was 97%. For the same compound, the “Population Pyknosed Nuclei (%)” value [7] was 25%, the “Population Tubulin-Different-Phenotype (%)” value [7] was 31% and the “Total Cell Count” value [7] was 110. For the same compound, the “Population Apoptotic (%)” value [8] was 35%, the “Population Fragmented Nuclei (%)” value [8] was 25% and the “Population Healthy Nuclei (%)” value [8] was 44%. For the same compound, the “Population Hoechst High Intensity Objects (%)” value [8] was 4%, the “Population Membrane Permeable-Phenotype (%)” value [8] was 9% and the “Population Mitochondria Different-Phenotype (%)” value [8] was 10%. For the same compound, the “Population Mitotic Cells (%)” value [8] was 64%, the “Population Normal (%)” value [8] was 95% and the “Population Pyknosed Nuclei (%)” value [8] was 29%. The “Population Tubulin-Different-Phenotype (%)” value [8] was 65%, the “Total Cell Count” value [8] was 130 and the “Population Apoptotic (%)” value [9] was 80%. The “Population Fragmented Nuclei (%)” value [9] was 18%, the “Population Healthy Nuclei (%)” value [9] was 71% and the “Population Hoechst High Intensity Objects (%)” value [9] was 6%. For the same compound, the “Population Membrane Permeable-Phenotype (%)” value [9] was 0%, the “Population Mitochondria Different-Phenotype (%)” value [9] was 1% and the “Population Mitotic Cells (%)” value [9] was 20%. The “Population Normal (%)” value [9] was 93%, the “Population Pyknosed Nuclei (%)” value [9] was 10% and the “Population Tubulin-Different-Phenotype (%)” value [9] was 17%. The “Total Cell Count” value [9] was 153, the “Population Apoptotic (%)” value [10] was 40% and the “Population Fragmented Nuclei (%)” value [10] was 27%. The “Population Healthy Nuclei (%)” value [10] was 51%, the “Population Hoechst High Intensity Objects (%)” value [10] was 3% and the “Population Membrane Permeable-Phenotype (%)” value [10] was 1%. For the same compound, the “Population Mitochondria Different-Phenotype (%)” value [10] was 3%, the “Population Mitotic Cells (%)” value [10] was 59% and the “Population Normal (%)” value [10] was 96%. The “Population Pyknosed Nuclei (%)” value [10] was 21%, the “Population Tubulin-Different-Phenotype (%)” value [10] was 33% and the “Total Cell Count” value [10] was 155. The “Population Apoptotic (%)” value [11] was 64%, the “Population Fragmented Nuclei (%)” value [11] was 28% and the “Population Healthy Nuclei (%)” value [11] was 56%. The “Population Hoechst High Intensity Objects (%)” value [11] was 4%, the “Population Membrane Permeable-Phenotype (%)” value [11] was 0% and the “Population Mitochondria Different-Phenotype (%)” value [11] was 5%. For the same compound, the “Population Mitotic Cells (%)” value [11] was 35%, the “Population Normal (%)” value [11] was 95% and the “Population Pyknosed Nuclei (%)” value [11] was 15%. For the same compound, the “Population Tubulin-Different-Phenotype (%)” value [11] was 30%, the “Total Cell Count” value [11] was 112 and the “Population Apoptotic (%)” value [12] was 57%. For the same compound, the “Population Fragmented Nuclei (%)” value [12] was 39%, the “Population Healthy Nuclei (%)” value [12] was 39% and the “Population Membrane Permeable-Phenotype (%)” value [12] was 7%. For the same compound, the “Population Mitotic Cells (%)” value [12] was 42%, the “Population Pyknosed Nuclei (%)” value [12] was 20% and the “Population Tubulin-Different-Phenotype (%)” value [12] was 69%. The “Total Cell Count” value [12] was 141.
